Hits are enriched below; roughly 2% of the tested compounds scored in any of these assays.
CASP6 VEID inh – human caspase-6 inhibitors, primary screen, biochemical, VEID-R110 fluorescence, single point, set 2; P55212; purified caspase-6, Z-VEID-R110 cleavage fluorescence; inhibition, % at 12.5 µM; 350,000 compounds, 0.53% hits;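 active means mean inhibition across replicates at least about 35%, with every replicate also reaching that limit, limit read from the data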
Target sequence (P55212 24-179 limits assumed): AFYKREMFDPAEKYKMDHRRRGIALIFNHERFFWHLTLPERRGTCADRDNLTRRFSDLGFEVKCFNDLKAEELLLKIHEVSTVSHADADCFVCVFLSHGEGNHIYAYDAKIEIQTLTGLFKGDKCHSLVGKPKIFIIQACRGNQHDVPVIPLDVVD
Target sequence (P55212 194-293 limits assumed): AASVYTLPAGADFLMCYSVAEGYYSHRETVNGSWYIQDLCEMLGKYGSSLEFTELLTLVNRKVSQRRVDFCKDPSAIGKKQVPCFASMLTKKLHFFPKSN
Xi reactivation – activators of inactive X chromosome reactivation, primary screen, imaging, XiGFP fibroblasts, GFP high-content imaging, set 2; XiGFP mouse fibroblasts, % GFP-positive cells imaging, 3 d; cells co-treated with 5-aza-dC sensitizer; scaled so ellipticine positive control = 100%; activation, % at 7.58 µM; 360,000 compounds, 0.055% hits;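 active means mean normalized replicate activation at least 10% and every replicate at or above 10%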
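System: XiGFP fibroblasts, SV40-immortalized. Medium: DMEM plus 5-aza-dC sensitizer. Doses: single point. Timing: 3 d treatment, 15 min room-temperature fixation. Control set: ellipticine 6 µM.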
CaV13 ICDI inh – Disruptors of the CACNA1D IQ motif to Ca2+-dependent inactivation inhibitor domain association, primary screening, Förster resonance energy transfer in intact living …; inhibition, % at 12.3 µM; AID 743397; HEK cells, CFP/YFP FRET ICDI-IQ, plate reader, 10 min; percent FRET-ratio fall versus neutral wells; 340,000 compounds, 0.098% hits;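 active means mean replicate inhibition of at least 30% and at least 1% of replicates passing that level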
FN deposit inh – inhibitors of fibronectin matrix deposition, primary screen, AH1F cells, Alexa488-fibronectin fluorescence, plate reader; AH1F fibroblasts, overnight; inhibition, % at 12.6 µM; 350,000 compounds, 0.086% hits; AID 743247, 2014;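 active means mean inhibition across replicates of 30% or more, regardless of how many single replicates reach that level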
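Assay system: AH1F fibroblasts / Quantity: 10000 cells per well / Medium: DMEM plus 2% serum, read in PBS / Reagent: labelled fibronectin 24 nM / Dosing: single dose, pinned / Times: 1 h cell attachment, overnight exposure to compound and label / Signal: fluorescence, ex 485 nm, em 525 nm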
DENV2 CPE rescue – inhibitors of DENV2 cytopathic effect, primary screen, cell-based, plate reader, single concentration; DENV2-infected cells, cytopathic effect rescue; CPE inhibition, % at 9.99 µM; 350,000 compounds, 1.7% hits; in the data active means CPE inhibition above about 20%, passing the limit was not always enough; tested in BHK-21 cells
A number is an active result; . = inactive; ? = inconclusive; / = no result shown; ! = a repeat was not active.

SMILES	CASP6 VEID inh	Xi reactivation	CaV13 ICDI inh	FN deposit inh	DENV2 CPE rescue
C[C@@H]1CN([C@H](C)CO)C(=O)Cc2cc(NC(=O)Cn3cnnn3)ccc2O[C@H]1CN(C)S(=O)(=O)c1cn(C)cn1	.	.	/	/	.
COc1ccc(Nc2nc(-c3sc(N)nc3C)cs2)cc1	/	/	.	.	/
CC(C)c1ccc(NC(=O)C[C@H]2CC[C@H]3[C@@H](COc4ccc(NC(=O)Nc5ccc(F)c(F)c5)cc4C(=O)N3C)O2)cc1	.	/	/	/	.
CCOC(=O)CN1C(=O)S/C(=C\c2ccc(-c3cccc(C(=O)O)c3C)o2)C1=O	.	.	.	.	.
O=C(NN=C1CCCC1)c1n[nH]c2c1CCC2	59	.	.	/	.
O=C(CSc1nnc(-c2ccncc2)o1)Nc1ccccc1Cl	/	/	.	/	/
O=C(c1cccnc1)N1CC2(C1)[C@@H](c1ccccc1)[C@H](CO)N2Cc1cccnc1	.	.	/	.	.
COc1ccccc1N(C)c1cc2c(c3c1ccn3C)C1CCC2C1 (stereo not drawn)	.	12	.	.	.
N#Cc1cccc(-c2ccc3c(c2)[C@H]2[C@H](CCN2Cc2ccncc2)[C@H](CO)N3)c1	.	.	/	.	50
COc1ccc(Cl)c2sc(N3CCN(C(=O)c4ccco4)CC3)nc12	.	.	.	.	104
CO[C@@H]1CN(C)C(=O)c2ccc(NC(=O)NC(C)C)cc2OC[C@@H](C)N(CCC(F)(F)F)C[C@@H]1C	.	.	/	.	33
O=C(O)C1=C[C@@H](c2ccc(C(F)(F)F)cc2)C[C@@H](OCCCCO)O1	.	.	.	.	.
CNC(=O)C[C@H]1CC[C@@H]2[C@H](COC[C@H](O)CN2S(=O)(=O)c2ccccc2Cl)O1	/	.	/	.	.
COc1cc(/C=C(\C#N)C(=O)NC(C)C)cc(Cl)c1O	.	.	48	.	.
COc1ccccc1C(=O)n1nc(-c2cccnc2)nc1NCc1ccccc1	.	.	.	.	.
C[C@@H]1CN([C@H](C)CO)C(=O)c2cccc(N(C)C)c2O[C@H]1CN(C)C(=O)NC1CCCCC1	.	.	/	.	.
O=C(C[C@@H]1C[C@H]2c3cc(NS(=O)(=O)c4ccc(F)cc4)ccc3O[C@H]2[C@@H](CO)O1)NCCc1ccccc1	.	.	/	/	?
Cc1[nH]cnc1CN1CCc2c(c3ccccc3n2C)C1=O	80.7	.	.	.	.
O=C(O)C1=C(C2CCCCC2)C(=O)c2ccccc21	.	.	.	.	.
CC(C)CC#Cc1ccc2c(c1)O[C@H](CN(C)C(=O)c1ccccc1F)[C@@H](C)CN([C@@H](C)CO)S2(=O)=O	.	.	/	/	31.6
CCS(=O)(=O)Nc1ccc2c(c1)C(=O)N(C)C[C@@H](OC)[C@@H](C)CN[C@H](C)CO2	.	.	/	.	55
CCOc1ccc(CCN2C(=S)N([C@@H](CC(C)C)CN3CCCC3CN3C(=S)NC[C@@H]3Cc3ccc(O)cc3)C[C@@H]2Cc2ccccc2)cc1 (stereo partly drawn)	.	.	.	/	.
C[C@@H]1CN(C)C(=O)c2cccc(N(C)C)c2O[C@@H]1CN(C)S(C)(=O)=O	/	.	/	/	/
CO[C@@H](CN(C)C(=O)c1cnccn1)[C@@H](C)CN([C@@H](C)CO)S(=O)(=O)c1ccc(C)cc1	.	.	/	.	.
C[C@H](CO)N1C[C@H](C)[C@H](CN(C)Cc2ccccc2)OCCCC[C@H](C)Oc2ccc(NC(=O)Nc3cccc4ccccc34)cc2C1=O	.	.	/	.	.
CCC(=O)N1CC2(C1)[C@H](c1ccc(-c3ccccc3)cc1)[C@H](CO)N2C(C)=O	/	.	/	/	/
O=C(Cc1ccccc1)N1C[C@@H]2[C@H](c3ccccc31)[C@H](CO)N2C(=O)c1cccc(F)c1	.	.	/	/	.
